Source: PubChem BioAssay (Broad Institute)
Glyco luc inh: increase of ERlucT glycosylation luciferase signal, primary screen, N-linked glycosylation inhibitor project, D54 ERlucT cells, luminescence, set 2; D54 ERlucT glycosylation luciferase reporter, 24 h; percent of 100 nM tunicamycin response; reporter increase, % at 12.5 µM; hit rate 0.23% among 360,000; AID 588692, 2011;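 active = mean luciferase reporter signal, scaled so untreated is 0 and the glycosylation-blocking control 100, at or above a set limit in every replicate; inconclusive = mean reaches the limit but not every replicate does; inactive = mean below the limit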;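 also: luciferase carries N-glycosylation sites so blocking glycosylation raises the light; 0% = median of neutral control wells and 100% = median of 100 nM tunicamycin wells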
FN deposit inh: inhibitors of fibronectin matrix deposition, primary screen, AH1F cells, Alexa488-fibronectin fluorescence, plate reader; AH1F fibroblasts, overnight; inhibition, % at 12.6 µM; hit rate 0.086% among 350,000; AID 743247, 2014;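 active = mean inhibition across replicates of 30% or more, regardless of how many single replicates reach that level; inconclusive = mean under 30% yet at least half of replicates reach 30%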;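 also: positive control wells lacked labelled fibronectin entirely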
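Material: AH1F fibroblast monolayer depositing Alexa488-labelled fibronectin into matrix | Input: 10000 AH1F cells/well | Medium: DMEM plus 2% serum, read in PBS | Reagent: Alexa488-fibronectin, 24 nM final in well | Compound dosing: One dose per compound, pinned | Schedule: 1 h adhesion, overnight exposure | Measured by: Fluorescence at 485 nm excitation, 525 nm emission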
Env fusion inh: inhibitors of HIV-1 Env-driven cell-cell fusion, primary screen, HeLa-JRFL effector, CEM21 target cells, luciferase; hit rate 1.1% among 360,000; inhibition, % at 12.3 µM;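 active = mean replicate inhibition score of at least 50 and every replicate individually at or above 50; inconclusive = only one of the two criteria met; inactive = mean below 50 and not all replicates reaching 50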;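 also: 0% = plate neutral controls and 100% = maraviroc near 300 nM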
AF4-AF9 inh: inhibitors of AF4 peptide binding to AF9, primary screen, biochemical, AlphaScreen, biotin-AF4 peptide, FLAG-AF9, single point | hit rate 0.47% among 350,000 | inhibition, % at 10 µM | Protein AF-9 (Homo sapiens), P42568;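 active = every replicate reaching a set inhibition limit, whatever the replicate mean, cut at about 25% in these data; inconclusive = mean inhibition reaches that limit but some replicates miss it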;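 also: 0% = plate neutral control median and 100% = total signal loss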
Target sequence (P42568 whole entry, looked up): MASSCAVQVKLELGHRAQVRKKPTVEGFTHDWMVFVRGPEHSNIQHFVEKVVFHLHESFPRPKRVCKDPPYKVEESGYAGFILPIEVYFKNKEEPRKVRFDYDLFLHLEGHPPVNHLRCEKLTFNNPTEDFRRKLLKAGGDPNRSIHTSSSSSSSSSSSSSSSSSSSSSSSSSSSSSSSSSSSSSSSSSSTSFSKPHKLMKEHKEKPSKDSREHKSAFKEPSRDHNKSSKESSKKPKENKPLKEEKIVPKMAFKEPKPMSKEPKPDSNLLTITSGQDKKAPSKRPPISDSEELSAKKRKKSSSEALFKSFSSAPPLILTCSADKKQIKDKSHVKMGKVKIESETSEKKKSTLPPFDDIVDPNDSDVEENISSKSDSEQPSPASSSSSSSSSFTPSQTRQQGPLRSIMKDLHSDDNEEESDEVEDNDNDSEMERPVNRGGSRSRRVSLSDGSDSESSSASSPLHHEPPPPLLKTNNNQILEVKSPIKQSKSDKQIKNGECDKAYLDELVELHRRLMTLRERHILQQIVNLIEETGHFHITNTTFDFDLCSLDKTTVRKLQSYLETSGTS
PAX8 inh HTS: inhibitors of PAX8-driven TPO luciferase reporter, primary screen, RMG-I cells, single concentration; SteadyGlo, 24 h; AID 652154, 2013; hit rate 1.2% among 360,000; inhibition, % at 12.6 µM;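 active = mean replicate inhibition at least 60% with every replicate also reaching 60%; inconclusive = only one of the two criteria is met; inactive = mean below 60% and not all replicates reaching 60%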;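 also: luciferase light reporting Pax8 driven TPO promoter activity; plate controls were median of neutral control wells for no effect and mitoxantrone controls for full effect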
EWS-Fli inh: EWS/Fli-driven NR0B1 reporter inhibitors, primary screen, A673 cells, NR0B1 luciferase, luminescence, MLPCN library; viability-normalised; inhibition, % at 12.6 µM; hit rate 0.67% among 350,000; AID 651661, 2012;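 active = mean inhibition of at least 50% after viability correction, with every replicate also passing that limit; inconclusive = mean reaches 50% but only one of two replicates passes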;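 also: firefly luciferase signal divided by Alamar Blue viability fluorescence both relative to DMSO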
DNA binding: DNA binders by acridine orange displacement, dose response, counter-screen for EWS/Fli inhibitor project, biochemical, fluorescence polarization, cherry-pick; salmon sperm DNA acridine orange fluorescence polarization; AC35, µM (highest dose often 68 µM), without a hit: top-dose activity change, negative = DNA binding; shares compounds with EWS-Fli inh; hit rate 2% among 640;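 active = fitted curve reaches a 35% signal fall AC35 below twice the sample's top valid tested dose, actives reach about 48 µM in these data; inactive = the rest, including activity in the rising direction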;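 also: lower polarization ratio signals compound binding to DNA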
AlphaScreen intf: AlphaScreen signal interference counter-screen, dose response, artefact control, biochemical, cherry-picked samples, luminescence. shares compounds with AF4-AF9 inh. AC50, µM (titrated, usually from 12 µM), inactives show at the top dose activity change, negative = inhibition. hit rate 45% among 530. AID 720494, 2013; cut-off not given, nearly all actives have AC50 up to about 14 µM
Numbers without * were called inactive; ? = inconclusive; . = not tested or not shown; ! = a repeat was not active; [ ] = dose if it differs, or a comment. Hits are enriched below; roughly 2.5% of the tested compounds scored in any of these assays.

SMILES | Glyco luc inh | FN deposit inh | Env fusion inh | AF4-AF9 inh | PAX8 inh HTS | EWS-Fli inh | AlphaScreen intf | others
COc1cccc(S(=O)(=O)Nc2ccc3c(c2)[C@@H]2C[C@H](CC(=O)N(C)C)O[C@H](CO)[C@@H]2O3)c1 | . | -6.5 | . | -0.8 | . | 7.5 | .
COc1ccc(S(=O)(=O)/N=C2\C=C(Nc3ccc(O)cc3)C(=O)c3ccccc32)cc1 | -19.0 | 35.7* | 75.2* | 40.6* | 107.7* | 52.4* | 2.69µM*
O=C(Cc1ccccn1)N[C@H]1CC[C@@H](CCn2cc(-c3ccccc3)nn2)O[C@H]1CO | . | . | -1.1[16.7 µM] | 1.5 | 6.8 | 6.2 | .
CCOc1cc(/C=N/Nc2cc(C)nc(-n3nc(C)cc3C)n2)ccc1O | -3.9 | -25.4 | -3.2 | -3.2 | 31.6 | 53.4* | . | DNA binding=-13.9%
CN(C)CCCN1c2ccccc2Sc2ccc(Cl)cc21 | 3.2 | 4.1 | -33.3 | 38.8*! | 1.7 | 5.1 | -32.5%
COc1ccc(Nc2oc(COc3ccccc3OC)nc2C#N)cc1 | -18.1 | -1.5 | 22.1 | 0.1 | 23.8 | 54.0* | . | DNA binding=8.5%
CN(C)c1ccc(NC(=S)NC23CC4CC(CC(C4)C2)C3)cc1 | -7.2 | -5.1 | -0.9 | 43.5* | -132.0 | -100.8 | -29.1%
O=C(COC(=O)c1ccc(Br)cc1)NC1CCCC1 | 3.2 | -33.2 | -3.4 | -0.7 | -6.2 | 6.3 | .
O=C(Nc1cccc(F)c1)N1C[C@H]2[C@@H](c3ccccc31)[C@@H](CO)N2C(=O)c1ccccc1F | . | . | . | -0.7 | 10.1 | -6.2 | .
CN1C(=O)c2cc(NC(=O)c3cccc(F)c3)ccc2OC[C@@H]2O[C@H](CC(=O)NCc3ccccc3)CC[C@@H]21 | . | 11.4 | 37.1[16.7 µM] | . | 38.1 | 5.5 | .
CN(C)CC/C=C1\c2ccc(F)cc2Sc2cc(F)c(Cl)cc21 | -9.3 | -13.0 | 6.7 | 46.4* | 22.6 | 13.1 | -42.0%
C(=C1c2ccccc2-c2ccccc21)c1ccccn1 | 4.0 | 4.8 | -41.7 | 18.8 | 12.5 | 8.1 | -31.0%
COC(=O)[C@@H]1[C@@H](CO)[C@@H]2Cn3c(ccc(-c4cccc(OC)c4)c3=O)[C@@H]2N1CC1CC1 | . | . | . | -0.2 | 29.4 | -1.2 | .
Cc1ncc(CO)c(/C=N/NC(=S)Nc2ccc(Cl)c(Cl)c2)c1O | 0.1 | 2.0 | 9.1 | 29.6* | 25.6 | -3.3 | 13µM*
Cc1ccc(S(=O)(=O)NC(=O)Nc2ccc(N(C)C)cc2)cc1 | -15.7 | -3.3 | -111.0 | 34.6* | -182.3 | -48.7 | -28.0%
Oc1ccccc1C=NCCCCCCN=Cc1ccccc1O | -3.0 | -11.9 | -0.7 | 39.1* | -0.4 | -0.3 | -13.0%
COc1cc(Nc2c3ccccc3nc3ccccc23)cc(OC)c1OC | 15.6 | 4.8 | -75.7 | 31.3* | 2.7 | 9.1 | 12.5µM*
O=c1[nH]c2c(c(=O)[nH]1)CCCCCC2 | 1.8 | -3.3 | 3.7 | -3.8 | . | -0.3 | .
CCN(Cc1ccccc1)c1ccc(/C=N/N=C(N)N)cc1 | -7.7 | 4.5 | -1.2 | 53.2* | . | 57.3* | 10.3µM* | DNA binding=-12.4%
COc1ccc(C2=Nn3c(nnc3-c3ccccc3)SC2)cc1OC | 0.5 | -4.8 | -24.1 | . | . | . | .
C[C@H](CO)N1C[C@H](C)[C@H](CN(C)S(C)(=O)=O)Oc2ncc(C#Cc3cccnc3)cc2C1=O | . | . | 9.7[16.7 µM] | -3.3 | . | -4.1 | .
CCc1cccc(NC(=O)CCCCCC2NC(=O)NC2C)c1 (stereo not drawn) | 1.5 | -0.8 | 1.9 | 94.5* | 19.7 | 2.7 | 0.29µM*
CCC(=O)Nc1ccc2c(c1)OC[C@@H](C)N(CCc1ccccc1)C[C@H](C)[C@H](OC)CN(C)C2=O | . | -10.3 | . | 2.0 | . | -5.1 | .
COc1ccc(C2=Nn3c(nnc3-c3ccccc3OC)SC2)cc1OCC1CC1 | 15.0 | 3.5 | -94.4 | 2.7 | 77.5* | 61.9* | . | DNA binding=-14.2%
Oc1cccc(-c2nnc(-c3cccc(O)c3)nn2)c1 | -16.0 | . | -116.1 | 7.3 | 3.3 | 72.2* | . | DNA binding=-9.9%
SMILES | Glyco luc inh | FN deposit inh | Env fusion inh | AF4-AF9 inh | PAX8 inh HTS | EWS-Fli inh | AlphaScreen intf | others
COc1ccc(S(=O)(=O)Nc2ccc3c(c2)C(=O)N([C@@H](C)CO)C[C@H](C)[C@H](CN(C)C)OCCCC[C@H](C)O3)cc1 | . | 6.1 | -4.6[16.7 µM] | . | 3.9 | . | .
COc1ccc(S(=O)(=O)Nc2ccc3c(c2)CC(=O)N([C@@H](C)CO)C[C@@H](C)[C@H](CN(C)C(=O)NC2CCCCC2)O3)cc1 | . | . | 4.7[16.7 µM] | 0.8 | -10.6 | -3.2 | .
CCCn1c(C)cc(C(=O)CN2C(=O)c3ccccc3S2(=O)=O)c1C | -17.1 | -3.8 | 67.3* | 5.4 | 96.2* | 81.7* | . | DNA binding=-2.1%
O=C(N/N=C/c1sc(N2CCCCC2)nc1-c1cccs1)C1CC1 | -2.4 | -3.7 | -35.4 | 23.2 | -24.0 | 2.3 | -20.4%
COCCNC(=O)C[C@H]1C=C[C@@H](NC(=O)NC2CCCC2)[C@H](CO)O1 | . | -2.5 | 1.9[16.7 µM] | -2.1 | -11.9 | 0.6 | .
CCCN1C[C@H](C)[C@@H](OC)CN(C)C(=O)c2ccc(NC(=O)Nc3ccccc3F)cc2OC[C@H]1C | . | 1.8 | . | 0.0 | -4.9 | -5.0 | .
CN(C)C(=O)C[C@@H]1CC[C@H]2[C@@H](COC[C@@H](O)CN2Cc2ccc(C(F)(F)F)cc2)O1 | . | -12.7 | -5.6[16.7 µM] | . | 15.4 | -6.8 | .
O=C(CCCc1ccccc1)Nc1nncs1 | 0.1 | . | . | . | . | . | .
CC(=O)NC(=C(Cl)Cl)S(=O)(=O)c1ccccc1 | ? | -4.1 | -94.7 | -0.8 | 18.1 | -5.5 | .
C[C@H]1O[C@@H](O[C@H]2[C@@H](O)C[C@H](O[C@H]3[C@@H](O)C[C@H](O[C@H]4CC[C@@]5(C)[C@H](CC[C@@H]6[C@@H]5C[C@@H](O)[C@]5(C)[C@@H](C7=CC(=O)OC7)CC[C@]65O)C4)O[C@@H]3C)O[C@@H]2C)C[C@H](O)[C@@H]1O | -20.2 | 5.1 | 86.1* | -2.4 | 109.4* | 65.8* | . | DNA binding=-3.7%
CCN(CC)c1ccc(N=Cc2cc(Br)ccc2O)cc1 | 1.0 | -7.1 | 17.9 | 46.0* | -6.5 | -15.8 | -2.2%
CCCNC(=O)[C@@H]1[C@@H](CO)[C@@H]2Cn3c(ccc(-c4ccccc4F)c3=O)[C@H]1N2S(C)(=O)=O | . | . | . | 1.7 | -22.6 | 4.3 | .
